Reference: ChEMBL document CHEMBL1127344, “Tridentate ligands containing the SNS donor atom set as a novel backbone for the development of technetium brain-imaging agents” (J Med Chem, 1994)

Legend:
[1] = organism: Mus musculus; experiment: Tested for biodistribution of compound at 5 min in mice heart; format: ADME, organism-based; conditions: in vivo
Outline: (§1)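 Male Swiss albino mice, at least five per group, received HPLC-purified 99mTc complex by tail vein. The complex was reconstituted in 50% methanol (0.1 mL, 2-3 μCi). Mice were killed by cardiectomy under light ether at 1-60 min pi. Organs were weighed and γ-counted against a 1% injected-dose standard to give % dose/organ. Blood and muscle were taken as 7% and 43% of body weight.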

[2] = organism: Mus musculus; experiment: Tested for biodistribution of compound at 5 min in mice intestine; format: ADME, organism-based; conditions: in vivo; outline: as §1
[3] = organism: Mus musculus; experiment: Tested for biodistribution of compound at 30 min in mice kidney; format: ADME, organism-based; conditions: in vivo, 0.5 h
Outline: (§2)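 Male Swiss albino mice, at least five per group, received 0.1 mL (2-3 μCi) of HPLC-purified 99mTc complex reconstituted in 50% methanol by tail vein. They were killed by cardiectomy under light ether anesthesia at set times (1-60 min pi). Organs were weighed and γ-counted against a 1% injected-dose standard to give % dose/organ. Blood and muscle were taken as 7% and 43% of body weight.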

[4] = organism: Mus musculus; experiment: Tested for biodistribution of compound at 30 min in mice iver; format: ADME, organism-based, Liver; conditions: in vivo, 0.5 h; outline: as §2
[5] = organism: Mus musculus; experiment: Tested for biodistribution of compound at 60 min in mice stomach; format: ADME, organism-based; conditions: in vivo, 1 h; outline: as §1
[6] = organism: Mus musculus; experiment: Tested for biodistribution of compound at 60 min in mice brain; format: ADME, organism-based; conditions: in vivo, 1 h; outline: as §1
[7] = organism: Mus musculus; experiment: Tested for biodistribution of compound at 30 min in mice blood; format: ADME, organism-based; conditions: in vivo, 0.5 h; outline: as §2
[8] = organism: Mus musculus; experiment: Tested for biodistribution of compound at 1 min in mice heart; format: ADME, organism-based; conditions: in vivo; outline: as §2
[9] = organism: Mus musculus; experiment: Tested for biodistribution of compound at 10 min in mice iver; format: ADME, organism-based, Liver; conditions: in vivo; outline: as §2
[10] = organism: Mus musculus; experiment: Tested for biodistribution of compound at 60 min in mice intestine; format: ADME, organism-based; conditions: in vivo, 1 h; outline: as §1
[11] = organism: Mus musculus; experiment: Tested for biodistribution of compound at 60 min in mice lungs; format: ADME, organism-based, Lung; conditions: in vivo, 1 h; outline: as §1
[12] = organism: Mus musculus; experiment: Tested for biodistribution of compound at 1 min in mice lungs; format: ADME, organism-based, Lung; conditions: in vivo; outline: as §2
[13] = organism: Mus musculus; experiment: Tested for biodistribution of compound at 5 min in mice blood; format: ADME, organism-based; conditions: in vivo; outline: as §1
[14] = organism: Mus musculus; experiment: Tested for biodistribution of compound at 60 min in mice urine; format: ADME, organism-based; conditions: in vivo, 1 h; outline: as §1
[15] = organism: Mus musculus; experiment: Tested for biodistribution of compound at 10 min in mice brain; format: ADME, organism-based; conditions: in vivo; outline: as §2
[16] = organism: Mus musculus; experiment: Tested for biodistribution of compound at 5 min in mice brain; format: ADME, organism-based; conditions: in vivo; outline: as §1
[17] = organism: Mus musculus; experiment: Tested for biodistribution of compound at 5 min in mice stomach; format: ADME, organism-based; conditions: in vivo; outline: as §1
[18] = organism: Mus musculus; experiment: Tested for biodistribution of compound at 5 min in mice iver; format: ADME, organism-based, Liver; conditions: in vivo; outline: as §1
[19] = organism: Mus musculus; experiment: Tested for biodistribution of compound at 30 min in mice spleen; format: ADME, organism-based; conditions: in vivo, 0.5 h; outline: as §2
[20] = organism: Mus musculus; experiment: Tested for biodistribution of compound at 10 min in mice blood; format: ADME, organism-based; conditions: in vivo; outline: as §2
[21] = organism: Mus musculus; experiment: Tested for biodistribution of compound at 60 min in mice heart; format: ADME, organism-based; conditions: in vivo, 1 h; outline: as §1
[22] = organism: Mus musculus; experiment: Tested for biodistribution of compound at 30 min in mice stomach; format: ADME, organism-based; conditions: in vivo, 0.5 h; outline: as §2
[23] = organism: Mus musculus; experiment: Tested for biodistribution of compound at 10 min in mice muscle; format: ADME, organism-based, Muscle tissue; conditions: in vivo; outline: as §2
[24] = organism: Mus musculus; experiment: Tested for biodistribution of compound at 10 min in mice intestine; format: ADME, organism-based; conditions: in vivo; outline: as §2
[25] = organism: Mus musculus; experiment: Tested for biodistribution of compound at 60 min in mice kidney; format: ADME, organism-based; conditions: in vivo, 1 h; outline: as §1
[26] = organism: Mus musculus; experiment: Tested for biodistribution of compound at 30 min in mice heart; format: ADME, organism-based; conditions: in vivo, 0.5 h; outline: as §2
[27] = organism: Mus musculus; experiment: Tested for biodistribution of compound at 60 min in mice muscle; format: ADME, organism-based, Muscle tissue; conditions: in vivo, 1 h; outline: as §1
[28] = organism: Mus musculus; experiment: Tested for biodistribution of compound at 10 min in mice spleen; format: ADME, organism-based; conditions: in vivo; outline: as §2
[29] = organism: Mus musculus; experiment: Tested for biodistribution of compound at 30 min in mice urine; format: ADME, organism-based; conditions: in vivo, 0.5 h; outline: as §2
[30] = organism: Mus musculus; experiment: Tested for biodistribution of compound at 60 min in mice iver; format: ADME, organism-based, Liver; conditions: in vivo, 1 h; outline: as §1
[31] = organism: Mus musculus; experiment: Tested for biodistribution of compound at 60 min in mice spleen; format: ADME, organism-based; conditions: in vivo, 1 h; outline: as §1
[32] = organism: Mus musculus; experiment: Tested for biodistribution of compound at 10 min in mice stomach; format: ADME, organism-based; conditions: in vivo; outline: as §2
[33] = organism: Mus musculus; experiment: Tested for biodistribution of compound at 1 min in mice stomach; format: ADME, organism-based; conditions: in vivo; outline: as §2
[34] = organism: Mus musculus; experiment: Tested for biodistribution of compound at 30 min in mice brain; format: ADME, organism-based; conditions: in vivo, 0.5 h; outline: as §2
[35] = organism: Mus musculus; experiment: Tested for biodistribution of compound at 10 min in mice urine; format: ADME, organism-based; conditions: in vivo; outline: as §2
[36] = organism: Mus musculus; experiment: Tested for biodistribution of compound at 1 min in mice spleen; format: ADME, organism-based; conditions: in vivo; outline: as §2
[37] = organism: Mus musculus; experiment: Tested for biodistribution of compound at 5 min in mice kidney; format: ADME, organism-based; conditions: in vivo; outline: as §1
[38] = organism: Mus musculus; experiment: Tested for biodistribution of compound at 60 min in mice blood; format: ADME, organism-based; conditions: in vivo, 1 h; outline: as §1
[39] = organism: Mus musculus; experiment: Tested for biodistribution of compound at 1 min in mice intestine; format: ADME, organism-based; conditions: in vivo; outline: as §2
[40] = organism: Mus musculus; experiment: Tested for biodistribution of compound at 10 min in mice kidney; format: ADME, organism-based; conditions: in vivo; outline: as §2
[41] = organism: Mus musculus; experiment: Tested for biodistribution of compound at 1 min in mice liver; format: ADME, organism-based; conditions: in vivo; outline: as §2
[42] = organism: Mus musculus; experiment: Tested for biodistribution of compound at 1 min in mice muscle; format: ADME, organism-based, Muscle tissue; conditions: in vivo; outline: as §2
[43] = organism: Mus musculus; experiment: Tested for biodistribution of compound at 30 min in mice muscle; format: ADME, organism-based, Muscle tissue; conditions: in vivo, 0.5 h; outline: as §2
[44] = organism: Mus musculus; experiment: Tested for biodistribution of compound at 30 min in mice lungs; format: ADME, organism-based, Lung; conditions: in vivo, 0.5 h; outline: as §2
[45] = organism: Mus musculus; experiment: Tested for biodistribution of compound at 1 min in mice blood; format: ADME, organism-based; conditions: in vivo; outline: as §2
[46] = organism: Mus musculus; experiment: Tested for biodistribution of compound at 10 min in mice heart; format: ADME, organism-based; conditions: in vivo; outline: as §2
[47] = organism: Mus musculus; experiment: Tested for biodistribution of compound at 30 min in mice intestine; format: ADME, organism-based; conditions: in vivo, 0.5 h; outline: as §2
[48] = organism: Mus musculus; experiment: Tested for biodistribution of compound at 1 min in mice kidney; format: ADME, organism-based; conditions: in vivo; outline: as §2
[49] = organism: Mus musculus; experiment: Tested for biodistribution of compound at 5 min in mice muscle; format: ADME, organism-based, Muscle tissue; conditions: in vivo; outline: as §1
[50] = organism: Mus musculus; experiment: Tested for biodistribution of compound at 10 min in mice lungs; format: ADME, organism-based, Lung; conditions: in vivo; outline: as §2
[51] = organism: Mus musculus; experiment: Tested for biodistribution of compound at 1 min in mice brain; format: ADME, organism-based; conditions: in vivo; outline: as §2
[52] = organism: Mus musculus; experiment: Tested for biodistribution of compound at 5 min in mice spleen; format: ADME, organism-based; conditions: in vivo; outline: as §1
[53] = organism: Mus musculus; experiment: Tested for biodistribution of compound at 5 min in mice lungs; format: ADME, organism-based, Lung; conditions: in vivo; outline: as §1

Dose/organ [1]: 0.59% | Dose/organ [2]: 9.31% | Dose/organ [3]: 1.04% | Dose/organ [4]: 24.36% | Dose/organ [5]: 1.1% | Dose/organ [6]: 0.15% | Dose/organ [7]: 0.8% | Dose/organ [8]: 4.02% | Dose/organ [9]: 24.79% | Dose/organ [10]: 44.3% | Dose/organ [11]: 0.26% | Dose/organ [12]: 5.25% | Dose/organ [13]: 1.66% | Dose/organ [14]: 1.79% | Dose/organ [15]: 1.57% | Dose/organ [16]: 2.43% | Dose/organ [17]: 0.73% | Dose/organ [18]: 16.97% | Dose/organ [19]: 0.06% | Dose/organ [20]: 1.24% | Dose/organ [21]: 0.05% | Dose/organ [22]: 0.37% | Dose/organ [23]: 20.29% | Dose/organ [24]: 15.44% | Dose/organ [25]: 0.54% | Dose/organ [26]: 0.11% | Dose/organ [27]: 5.27% | Dose/organ [28]: 0.16% | Dose/organ [29]: 0.77% | Dose/organ [30]: 18.03% | Dose/organ [31]: 0.03% | Dose/organ [32]: 1.02% | Dose/organ [33]: 0.35% | Dose/organ [34]: 0.39% | Dose/organ [35]: 0.27% | Dose/organ [36]: 0.06% | Dose/organ [37]: 2.45% | Dose/organ [38]: 0.79% | Dose/organ [39]: 4.14% | Dose/organ [40]: 1.76% | Dose/organ [41]: 3.58% | Dose/organ [42]: 34.39% | Dose/organ [43]: 10.41% | Dose/organ [44]: 0.52% | Dose/organ [45]: 5.77% | Dose/organ [46]: 0.31% | Dose/organ [47]: 43.12% | Dose/organ [48]: 2.3% | Dose/organ [49]: 25.57% | Dose/organ [50]: 1.05% | Dose/organ [51]: 3.68% | Dose/organ [52]: 0.21% | Dose/organ [53]: 1.52%
Substance: [4-methoxythio)phenolato][N,N-bis(2-mercaptoethyl)-2-(ethylthio)ethylamine] oxotechnetium
